The values that follow come from ChEMBL document CHEMBL1152697, “Design, synthesis and SAR studies of 4-allyoxyaniline amides as potent 15-lipoxygensae inhibitors” (Bioorg Med Chem, 2009).

The nature of this experiment: Inhibition of soybean 15-lipoxygenase. The arrangement: species or system Glycine max. The procedure, abridged:
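Soybean 15-lipoxygenase (final 167 U/mL) in 0.1 M borate buffer pH 9, linoleic acid substrate (final 134 μM), 20 ± 1 °C. Compounds added in DMSO (final 1%), DMSO-only controls, inhibitor plus substrate as blank. Absorbance at 234 nm read for 60 s after enzyme addition. Enzyme kept on ice. At least six control tubes and triplicate tubes per inhibitor. IC50 by linear interpolation around 50% activity, mean ± SD.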

`C=CCOc1ccc(NC(=O)C2CCCC2)cc1` displayed an IC50 of 4.1 µM. Next, `C=CCc1ccc(OC(=O)c2ccccc2)cc1`: 6.7 µM; `C=CCOc1ccc(NC(=O)C2CCCCC2)cc1`: 6.4 µM. In the case of `C=CCOc1ccc(NC(=O)C2CCC2)cc1` it was 2.2 µM; in that of `C=CCOc1ccc(NC(=O)c2cccc(F)c2)cc1`, 5.6 µM; in that of `C=CCOc1ccc(NC(=O)c2ccc(F)cc2)cc1`, 3.8 µM.

`C=CCOc1ccc(NC(=O)c2cccc(Cl)c2)cc1`: the concentration for half-maximal inhibition (IC50) turned out to be 8.1 µM. In the case of `C=CCOc1ccc(NC(=O)c2cccc(C)c2)cc1` it was 6.7 µM; in that of `C=CCc1ccc(O)c(OC)c1` [EUGENOL], 38.2 µM; in that of `C=CCOc1ccc(NC(=O)C2CC2)cc1`, 6.1 µM. Consider `C=CCc1ccc(OC(=O)c2ccccc2)c(OC)c1` [EUGENYL BENZOAT], for which the half-inhibitory concentration (IC50) worked out at 7 µM.

The compound `C=CCOc1ccc(NC(=O)c2cccc(OC)c2)cc1` registered an IC50 of 17 µM. Next, `C=CCOc1ccc(NC(=O)c2ccccc2)cc1`: 3.3 µM; `C=CCOc1ccc(NC(=O)c2ccc(OC)cc2)cc1`: 13.8 µM. `C=CCOc1ccc(NC(=O)c2ccc(C)cc2)cc1` registered an IC50 of 10.1 µM. In the case of `C=CCc1ccc(OC)cc1` [ESTRAGOLE] it was 64.1 µM; in that of `C=CCOc1ccc(OC(=O)c2ccccc2)cc1`, 6.2 µM.

Consider `C=CCOc1ccc(NC(=O)C(C)C)cc1`, for which the IC50 worked out at 12.9 µM. `C=CCc1ccc(OC)c(OC)c1` [METHYLEUGENOL] displayed a 50% inhibitory concentration (IC50) of 96.1 µM. Compound `C=CCOc1ccc(NC(=O)c2ccc(Cl)cc2)cc1` gave an IC50 of 8.8 µM.

In turn, `C=CCOc1ccc(NC(=O)C23CC4CC(CC(C4)C2)C3)cc1` had an IC50 of 0.67 µM.

A word on the IC50: it is the concentration that inhibits the measured activity by half. Higher therefore signals weaker potency.
